Measurements taken from the RNAGym collection of RNA variant scans (doi:10.1002/anie.201605470).

B1: Osa-1-4 twister ribozyme (parent)
chain: CCGCCUAACACUGCCAAUGCCGGUCCCAAGCCCGGAUAAAAGUGGAGGGGGCGG

Variants of: B1
Assay: self-cleavage, relative activity (ratio to wild type); higher = more cleavage; co-transcriptional
In short: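 For each read, cleavage status was taken from whether upstream sequence was present. The reads came from an Oryza sativa twister ribozyme of 54 nucleotides, whose DNA template was synthesised with 97 % wild-type base and 1 % of each other base at the 48 positions downstream of the cleavage site. The template was transcribed in vitro at 37 °C for 2 h with co-transcriptional self-cleavage, and the RNA was reverse-transcribed using a template-switching oligonucleotide, PCR-amplified and deep-sequenced. Relative activity is the fraction cleaved normalised to wild type.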

Row | Variant | self-cleavage
1 | A17G C33U | 0.19
2 | G19A U24A | 0.08
3 | G19A U24C | 0.08
4 | G19A U24G | 0.09
5 | A17U | 1.03
6 | A17G G30A | 0.05
7 | A17G G30C | 0.06
8 | A17G G30U | 0.05
9 | A17G G51C | 0.14
10 | A17G G51U | 0.3
11 | A17G G51A | 0.44
12 | U18A U37A | 0.63
13 | U18A U37G | 0.93
14 | U18A U37C | 0.98
15 | A17G G54U | 0.91
16 | A17G G54C | 0.92
17 | A17G G54A | 0.9
18 | U18G U24C | 0.38
19 | U18G U24G | 0.05
20 | U18G U24A | 0.53
21 | A17G U18C | 0.52
22 | A17G U18A | 0.94
23 | A17G U18G | 0.85
24 | A17G G53U | 0.54

Row | Variant | self-cleavage
25 | A17G G53C | 0.12
26 | A17G G53A | 0.85
27 | G19C G30U | 0.02
28 | G19C G30A | 0.02
29 | G19C G30C | 0.03
30 | A17U G30C | 0.06
31 | A17U G30U | 0.04
32 | A17U G30A | 0.05
33 | A17U G51A | 0.67
34 | A17U G51U | 0.38
35 | A17U G51C | 0.19
36 | G19C G42C | 0.04
37 | G19C G42A | 0.05
38 | G19C G42U | 0.02
39 | A17U C31A | 0.05
40 | A17U C31G | 0.12
41 | A17U C31U | 0.94
42 | G19C G35A | 0.45
43 | G19C G35C | 0.29
44 | G19C G35U | 0.42
45 | A17U C15U | 0.64
46 | A17U C15G | 0.54
47 | A17U C15A | 0.62
48 | A17G G48C | 0.13

Row | Variant | self-cleavage
49 | A17G G48A | 0.15
50 | A17G G48U | 0.12
51 | G19A G48U | 0.06
52 | G19A G48A | 0.06
53 | G19A G48C | 0.06
54 | U18A U24A | 0.25
55 | U18A U24C | 0.37
56 | U18A U24G | 0.02
57 | A17U A40G | 0.93
58 | A17U A40U | 0.63
59 | A17U A40C | 0.09
60 | A17G U24C | 0.36
61 | A17G U24G | 0.03
62 | A17G U24A | 0.43
63 | A17U C52A | 1.02
64 | A17U C52U | 1.01
65 | A17U C52G | 0.98
66 | G19C G49C | 0.03
67 | G19C G49A | 0.04
68 | G19C G49U | 0.04
69 | G19A G35U | 0.2
70 | G19A G35A | 0.83
71 | G19A G35C | 0.68
72 | A17U U24G | 0.03

Row | Variant | self-cleavage
73 | A17U U24C | 0.44
74 | A17U U24A | 0.3
75 | G19A G42U | 0.06
76 | G19A G42A | 0.1
77 | G19A G42C | 0.09
78 | A17U G47U | 0.45
79 | A17U G47A | 0.47
80 | A17U G47C | 0.16
81 | A17U C20G | 0.23
82 | A17U C20U | 0.95
83 | A17U C20A | 0.85
84 | A17U A36G | 1.05
85 | A17U A36C | 0.79
86 | A17U A36U | 1.04
87 | A17U U12G | 0.44
88 | A17U U12A | 0.94
89 | A17U U12C | 0.58
90 | A17U G13U | 0.03
91 | A17U G13A | 0.14
92 | A17U G13C | 0.03
93 | U18A U43A | 0.83
94 | U18A U43G | 0.58
95 | U18A U43C | 0.36
96 | A17G G45A | 0.43

Row | Variant | self-cleavage
97 | A17G G45U | 0.17
98 | A17G G45C | 0.07
99 | G19C G47A | 0.03
100 | G19C G47C | 0.02
101 | G19C G47U | 0.04
102 | G19C G34C | 0.05
103 | G19C G34U | 0.07
104 | G19C G34A | 0.1
105 | U18G U43G | 0.77
106 | U18G U43A | 0.76
107 | U18G U43C | 0.67
108 | A17G G50C | 0.91
109 | A17G G50U | 0.99
110 | A17G G50A | 0.51
111 | A17U G19A | 0.83
112 | A17U G19U | 0.38
113 | A17U G19C | 0.43
114 | A17U U43C | 0.8
115 | A17U U43G | 0.57
116 | A17U U43A | 0.91
117 | G19C G23C | 0.02
118 | G19C G23A | 0.04
119 | G19C G23U | 0.04
120 | A17U A28C | 0.94

Row | Variant | self-cleavage
121 | A17U A28U | 0.97
122 | A17U A28G | 0.37
123 | A17U G23C | 0.06
124 | A17U G23A | 0.56
125 | A17U G23U | 0.13
126 | U18A | 0.95
127 | U18C | 0.96
128 | U18G | 0.84
129 | G19A U18A | 0.84
130 | G19A U18C | 0.93
131 | G19A U18G | 1.01
132 | U18G U37C | 0.86
133 | U18G U37A | 0.59
134 | U18G U37G | 0.85
135 | A17G G19U | 0.52
136 | A17G G19C | 0.29
137 | A17G G19A | 0.95
138 | A17G U12C | 0.56
139 | A17G U12A | 0.86
140 | A17G U12G | 0.39
141 | G19A G50A | 0.92
142 | G19A G50C | 0.27
143 | G19A G50U | 0.56
144 | A17U C27U | 0.25

Row | Variant | self-cleavage
145 | A17U C27A | 0.29
146 | A17U C27G | 0.13
147 | A17U C9U | 0.81
148 | A17U C9G | 0.8
149 | A17U C9A | 0.41
150 | U18C U37G | 0.95
151 | U18C U37C | 0.97
152 | U18C U37A | 0.69
153 | G19C G45A | 0.03
154 | G19C G45U | 0.03
155 | G19C G45C | 0.03
156 | A17U G22U | 0.63
157 | A17U G22A | 1.04
158 | A17U G22C | 0.11
159 | A17U U37C | 1.06
160 | A17U U37G | 1.01
161 | A17U U37A | 0.73
162 | G19A G44U | 0.4
163 | G19A G44A | 0.23
164 | G19A G44C | 0.72
165 | U18C U43G | 0.3
166 | U18C U43A | 0.65
167 | U18C U43C | 0.35
